Results on 71 compounds are retold here after ChEMBL document CHEMBL4513216, “Probing the Open Global Health Chemical Diversity Library for Multistage-Active Starting Points for Next-Generation Antimalarials” (ACS Infect Dis, 2020).

A short description of the data set: Toxicity liver stage against HepG2, at 10uM. The conditions noted are these: human, HepG2-A16-CD81EGFP cells; read-out: INHIBITION
It counts as cell-based. More on the design: test concentration 10 uM, cell line HepG2-A16-CD81EGFP. The method in brief:
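Uninfected HepG2-A16-CD81EGFP cells, 3 × 10^3 per well, 1536-well, plated on prespotted compound at 10 μM final, parasite-free screening media added to match infected plates; puromycin 10 μM positive, DMSO 0.5% negative; run in parallel with 48 h PbLuc assay at 37 °C, 5% CO2; viability by CellTiter-Glo luminescence, normalized to controls.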
With `FC(F)(F)c1[nH]nc2c1CN(Cc1ccccc1)CC2`, the cytotoxicity at 10 µM turned out to be 11.8%. For the compound `c1ccc(C2CCN(c3cncc(-n4cccn4)n3)CC2)cc1`, the cytotoxicity at 10 µM is -15.3%. `O=C(NC1CCCC1)O[C@H]1COCCN(c2nc3ccccc3s2)C1`: the cytotoxicity at 10 µM is -0.655%.

As for `COc1ccc(-c2c(C)nn3c(=N)c(C#N)n[nH]c23)cc1OC`, the cytotoxicity at 10 µM came out at 8.29%. Then `Cc1cccc(NC2CCc3c2[nH]c(=O)n(C2CCCCC2)c3=O)c1C` (stereo unspecified), with 5.05%. For the compound `Cc1cnc(NC(=O)c2csc(NCC(C)C)n2)s1`, the cytotoxicity at 10 µM was 34.4%.

For the compound `Cc1[nH]/c(=N\C(=O)c2csc(NC3CCCC3)n2)sc1C`, the cytotoxicity at 10 µM is 38.8%. On to `Oc1cc(C2CCCCN2Cc2cccs2)nc(-c2ccccn2)n1` (stereo unspecified), for which the cytotoxicity at 10 µM is 39.1%. On to `COc1cccc(OC)c1CNC(Cc1ccsc1)c1ccc(C)cn1` (stereo unspecified), for which the cytotoxicity at 10 µM worked out at 2.75%.

On to `COc1ccc(CN2CCOC(CCc3ccnc(N)c3)C2)cc1` (stereo unspecified), for which the cytotoxicity at 10 µM was 13.3%. As to `CN1CCc2nc(C3CCN(C(=O)CCC4CCCC4)CC3)ncc2C1`, the cytotoxicity at 10 µM is -3.06%.

On to `Cc1cc(-c2cnc(NCc3cccnc3)nc2C(C)(C)C)on1`, for which the cytotoxicity at 10 µM stood at 49.6%.

As for `CC(C)(C)OC(=O)N1CCCN(Cc2ccon2)c2ccccc21`, the cytotoxicity at 10 µM was found to be 11.1%. As for `Cc1c(Cl)cccc1OCC(=O)NC1(C#N)CCSC1` (stereo unspecified), the cytotoxicity at 10 µM stood at 37.8%.

For the compound `NC(=O)N1CCCN(C2CCc3ccc(F)cc32)CC1` (stereo unspecified), the cytotoxicity at 10 µM was found to be 3.93%. `Cc1ccc(N2CCCN(C(=O)c3cn(C)c4ccccc34)CC2)nn1`: the cytotoxicity at 10 µM is -9.53%.

On to `CN(C)c1cc(C(=O)NCc2cccnc2-n2cncn2)ccn1`, for which the cytotoxicity at 10 µM worked out at 8.15%. As to `CN(C)c1ncccc1NC(=O)C1CN(Cc2ccccc2)CCO1` (stereo unspecified), the cytotoxicity at 10 µM came to 0.499%.

For `Cc1ccc(C)c(OC2CCN(C(=O)CNc3ccccc3Cl)CC2)c1`, the cytotoxicity at 10 µM turned out to be 40.2%. Then `Cc1nc2ccccc2nc1NCc1cccc(OCC2CCCO2)c1` (stereo unspecified), with 44.3%; and `CC(C)n1nc2c(cc1=O)CN(c1ncnc3ccsc13)CC2`, with 60.6%.

On to `Cc1ccc(-c2nc(CSCCC(=O)NC(N)=O)co2)c(C)c1`, for which the cytotoxicity at 10 µM is -6.4%. `CS(=O)(=O)c1cccc(OCC(=O)N2CCCC2c2ccccc2Cl)c1` (stereo unspecified): the cytotoxicity at 10 µM came out at 4.36%.

As for `COCC(=O)Nc1nccn1Cc1ccc(Br)cc1`, the cytotoxicity at 10 µM is -55.1%. Turning to `Cc1nc(CN2CCCC(Nc3ncnc4c3CCC4)C2)no1` (stereo unspecified), the cytotoxicity at 10 µM stood at 34.3%. On to `Cc1cnn(CC2CN(c3ncnc4ccsc34)CCO2)c1` (stereo unspecified), for which the cytotoxicity at 10 µM amounted to 53.2%. `COCC(=O)N1C[C@H]2CCC[C@@]2(COC)C1`: the cytotoxicity at 10 µM amounted to 5.93%.

In the case of `CC(=O)N1CCOC2(CCN(C(=O)C3CC3)CC2)C1`, the cytotoxicity at 10 µM is -106%. As to `Cc1[nH]c2ccccc2c1-c1ccnc(N[C@@H](C)CO)n1`, the cytotoxicity at 10 µM is -6.52%. As for `CSc1nccc(N2CCC3(CCCN(Cc4ccc(F)cc4)C3)C2)n1` (stereo unspecified), the cytotoxicity at 10 µM came out at 9.5%.

With `COc1cccc(CN2CCC(CO)(Cc3ccc(Cl)cc3)CC2)c1O`, the cytotoxicity at 10 µM was -133%. Take `CCn1ncc(CNC(=O)c2cn(CCC3CCCCN3)nn2)c1C` (stereo unspecified): the cytotoxicity at 10 µM amounted to 2.72%. Turning to `Cc1nn(C)c2nc(N(CCOc3ccccc3)CC3CCCO3)sc12` (stereo unspecified), the cytotoxicity at 10 µM came out at 46.8%. The value for `COc1cc(Oc2cnc3ccccc3n2)ccc1CN1CCCC1` was 5.27%; that for `Cc1ncsc1-c1ccn(CC(=O)Nc2cnn(C)n2)n1` was 93.8%; that for `Cc1nn(-c2ccccc2)c(C)c1-c1ccnc(N2CCCNCC2)n1` was -9.5%. The value for `COc1ccc(CN(CC2CCCO2)c2nc3c(s2)c(C)nn3C)cc1` (stereo unspecified) was 11.4%; that for `Cc1cc(C(F)(F)F)nn1CCNC(=O)C(C)n1ccnc1C(C)C` (stereo unspecified) was -5.24%. Turning to `CCc1ccc(C2CC(=O)Nc3cc(NS(C)(=O)=O)ccc32)o1` (stereo unspecified), the cytotoxicity at 10 µM is 86%. As to `CCS(=O)(=O)CCNC1CCN(c2nc3ccc(Cl)cc3s2)CC1`, the cytotoxicity at 10 µM amounted to 32%. Then `Cc1cc(N2CCCC(c3[nH]ncc3Cc3ccccc3)C2)nc(N)n1` (stereo unspecified), with 57.1%; and `CC(C)c1cc(C2CCN(C(=O)Cn3cnc4ccccc43)CC2)[nH]n1`, with 51.8%. Turning to `Cc1cc2c(N3CCC(N(C)Cc4nccs4)CC3)ncnc2s1`, the cytotoxicity at 10 µM is 45%. As to `Cc1ccc(OC2CCN(CCn3cncn3)CC2)cc1`, the cytotoxicity at 10 µM is -1.67%. Consider `O=C(C1CCOCC1)N1CCC(OCc2cccnc2)CC1`, for which the cytotoxicity at 10 µM was found to be 2.12%. Take `Cc1noc(-c2ccnc(Oc3ccc(CN4CCCC4)cc3F)c2)n1`: the cytotoxicity at 10 µM amounted to 15.7%. Take `CNc1nc(C)c(C(=O)N2C[C@@H](C(=O)O)[C@H](C3CC3)C2)s1`: the cytotoxicity at 10 µM turned out to be 4.29%. For the compound `CC(c1cccc(-c2nccn2CCc2cn[nH]c2)c1)N(C)C` (stereo unspecified), the cytotoxicity at 10 µM is -4.83%. Consider `Cc1sc2nc(CCN)nc(N3CC(N4CCCCC4)C3)c2c1C`, for which the cytotoxicity at 10 µM was -21.9%.

On to `O=C1CC(c2ccc3c(c2)OCO3)c2cnn(C3CCCC3)c2N1` (stereo unspecified), for which the cytotoxicity at 10 µM was found to be 24.3%. Turning to `COc1ccc2cc(C3CN(C(=O)N(C)C)CCO3)ccc2c1` (stereo unspecified), the cytotoxicity at 10 µM amounted to 4.26%. The value for `Nc1nccc(N2CCCC(CO)(CCOc3ccccc3)C2)n1` (stereo unspecified) was 46.7%; that for `CCc1c(C)nc2cc(C3CCN(Cc4ccccc4F)C3)nn2c1O` (stereo unspecified) was 1.7%.

For the compound `Cc1nn(C)c(Cl)c1C1CCCN1C(=O)c1ccc(C(N)=O)cn1` (stereo unspecified), the cytotoxicity at 10 µM was -32%. The value for `Cc1noc(NC(=O)c2ccc(OC(F)(F)F)cc2)n1` was 33.5%; that for `N#Cc1ccc(CN2CCN(C(=O)c3cc(C4CC4)[nH]n3)CC2)cc1` was 18.9%.

In the case of `Cc1ccc(N(CC(=O)c2ccc(Br)cc2)C2=NCCCCC2)cc1`, the cytotoxicity at 10 µM stood at 36.5%. As to `COc1ccc(F)c(CN(CCCn2ccnc2)Cc2ccc(C)s2)c1`, the cytotoxicity at 10 µM was -7.14%. The value for `CCCS(=O)(=O)N1CCC2(CC1)CCn1c(-c3cnn(C)c3)cnc12` was -142%. The value for `CC(=O)N1CC[C@H]2[C@H](C[C@@H](Cn3cncn3)N2c2nccs2)C1` was -140%; that for `COc1cc(N2CC[C@@H](O)[C@@H]2Cc2cccnc2)ncn1` was -77.9%. For the compound `COc1cccc(-c2noc(C3CCN(Cc4ccccc4F)C3)n2)c1` (stereo unspecified), the cytotoxicity at 10 µM is -2.06%.

As to `CN(C)C[C@]12COC[C@H]1CN(Cc1ccccn1)C2`, the cytotoxicity at 10 µM was determined as 5.89%.

Turning to `COc1cc(N2CCCC3(CCN(c4cccnc4)C3=O)C2)ncn1` (stereo unspecified), the cytotoxicity at 10 µM was -103%. Turning to `CN(C)CC(=O)N1CCC2(CC1)CN(c1ncccn1)CCO2`, the cytotoxicity at 10 µM was -68.7%. As for `CNC(=O)c1cc2c(nc1NCC(C)C)CCN(CC1CC1)CC2`, the cytotoxicity at 10 µM was -158%. Regarding `COc1cc(N2CCC3(CCCN(Cc4ccccn4)C3)C2)ncn1` (stereo unspecified), the cytotoxicity at 10 µM is -88.6%. For `NC(=O)N1CCC2(CCN(C(=O)c3cccnc3)CC2)C1`, the cytotoxicity at 10 µM was -83%. Consider `Cc1nccc(NCc2cncc3c2CCN(CC2CC2)C3)n1`, for which the cytotoxicity at 10 µM was -92.4%. As for `Cc1noc(C)c1CN1CCC[C@]2(C[C@@H](Oc3ccccn3)CO2)C1`, the cytotoxicity at 10 µM is -67.1%. As for `CCN1CCn2c(-c3cccc(F)c3)cnc2C12CCN(C(C)=O)CC2`, the cytotoxicity at 10 µM is -1.09%.
